Published values from different studies.
Compare with care: the assays were run in different laboratories. pEC50, pIC50: −log10 of the molar value. ≈ marks a conversion by molar mass, not a printed value.

SMILES	organism	test	system	conditions	quantity	value
N#Cc1ccc(/C=C/c2nc3ccncc3c(=O)n2-c2cccc(C(=O)O)c2)cc1	Enterococcus faecium	microbial growth, broth dilution	NCTC7171		MIC	> 128 µg/mL
NS(=O)(=O)c1ccc(N/N=C2\C(=O)Nc3ccc4ncccc4c32)cc1	Trypanosoma brucei	parasite growth			pEC50	7.10
CC1=C(C(=O)Nc2cc3cn[nH]c3cc2F)C(c2ccc(C(F)(F)F)cc2)CC(=O)N1 (stereo not shown)	Plasmodium berghei	parasite growth, luciferase	human	liver stage	pIC50	5.33
CC(=O)NCc1cccc(-n2c(/C=C/c3ccc(C#N)cc3)nc3ccccc3c2=O)c1	Enterococcus faecium	microbial growth, broth dilution	NCTC7171		MIC	> 128 µg/mL
C[C@@H]1[C@H](O)[C@@H](C)/C=C/C=C/C=C/C=C/C=C/C=C/C=C/[C@H](O[C@@H]2O[C@H](C)[C@@H](O)[C@H](N)[C@@H]2O)C[C@@H]2O[C@](O)(C[C@@H](O)C[C@@H](O)[C@H](O)CC[C@@H](O)C[C@@H](O)CC(=O)O[C@H]1C)C[C@H](O)[C@H]2C(=O)O	Candida albicans	microbial growth, broth dilution	ATCC90028		IC50	0.26 µg/mL
COC(=O)Cc1ccc(/C=C/c2nc3ccccc3c(=O)n2-c2cccc(C(=O)O)c2)cc1	Enterococcus faecium	microbial growth, broth dilution	NCTC7171		MIC	> 128 µg/mL
C#CCCCCCCCCC=CCC(O)CC(O)CO (stereo not shown)	Mycobacterium intracellulare	microbial growth, resazurin	ATCC23068		IC50	> 200 µg/mL
CS(=O)(=O)CCNCc1nc(-c2ccc3ncnc(Nc4ccc(OCc5cccc(C(F)(F)F)c5)cc4)c3c2)cs1	Trypanosoma brucei	parasite growth			pEC50	5.50
C[C@@H]1[C@H](O)[C@@H](C)/C=C/C=C/C=C/C=C/C=C/C=C/C=C/[C@H](O[C@@H]2O[C@H](C)[C@@H](O)[C@H](N)[C@@H]2O)C[C@@H]2O[C@](O)(C[C@@H](O)C[C@@H](O)[C@H](O)CC[C@@H](O)C[C@@H](O)CC(=O)O[C@H]1C)C[C@H](O)[C@H]2C(=O)O	Candida albicans	microbial killing	ATCC90028		MFC	1.35 µM (≈ 1.25 µg/mL)
CCCCCCCCCCCCCC(O)CC(O)CO (stereo not shown)	Mycobacterium intracellulare	microbial growth, resazurin	ATCC23068		IC50	> 200 µg/mL
CC(=O)OCC#Cc1ccc(/C=C/c2nc3ccccc3c(=O)n2-c2cccc(C(=O)O)c2)cc1	Enterococcus faecium	microbial growth, broth dilution	NCTC7171		MIC	> 128 µg/mL
CC(CN)c1ccc(Oc2ccc(-c3noc(-c4ccc(O)cc4)n3)cc2)cc1.Cl (racemic)	Enterococcus faecium	microbial growth, broth dilution		24 h	MIC	4 µg/mL
C=CCCCCCCCCCCCC(O)CC(O)CO (stereo not shown)	Mycobacterium intracellulare	microbial growth, resazurin	ATCC23068		IC50	> 200 µg/mL
O=C(O)Cc1cccc(Oc2ccc(-c3noc(-c4ccc(O)cc4)n3)cc2)c1	Enterococcus faecium	microbial growth, broth dilution		24 h	MIC	> 32 µg/mL
O=C(Nc1ccc(Oc2ccc3nc(NC(=O)c4ccco4)[nH]c3c2)cc1)Nc1cc(C(F)(F)F)ccc1F	Trypanosoma brucei	parasite growth			pEC50	5.60
CCn1c(-c2nonc2N)nc2c(C#CC(C)(C)O)ncc(OC3CCNCC3)c21	Plasmodium berghei	parasite growth, luciferase	human	liver stage	pIC50	5.14
Cl.NCCCc1ccc(Oc2ccc(-c3noc(-c4ccc(O)cc4)n3)cc2)cc1	Enterococcus faecium	microbial growth, broth dilution		24 h	MIC	2 µg/mL
O=C(O)c1cn(C2CC2)c2cc(N3CCNCC3)c(F)cc2c1=O	Mycobacterium intracellulare	microbial growth	ATCC23068		pIC50	6.16
CC(=O)Nc1cccc(-n2c(/C=C/c3ccc(F)cc3)nc3ccccc3c2=O)c1	Enterococcus faecium	microbial growth, broth dilution	NCTC7171		MIC	> 128 µg/mL

SMILES	organism	test	system	conditions	quantity	value
COc1ccc(-c2nn3ncccc3c2-c2ccnc(Nc3ccc4c(c3)OCCO4)n2)cc1	Plasmodium berghei	parasite growth, luciferase	human	liver stage	pIC50	5.46
CS(=O)(=O)NCc1cccc(-n2c(/C=C/c3ccc(C#N)cc3)nc3ccccc3c2=O)c1	Enterococcus faecium	microbial growth, broth dilution	NCTC7171		MIC	> 128 µg/mL
COC(=O)c1ccc2c(c1)C(=Cc1cc(Br)c(O)c(Br)c1)C(=O)N2	Plasmodium berghei	parasite growth, luciferase	human	liver stage	pIC50	5.17
O=S(=O)(CCOCc1ccc(-c2ccc3ncnc(Nc4ccc(OCc5cccc(F)c5)c(Cl)c4)c3c2)o1)c1ccccc1	Trypanosoma brucei	parasite growth			pEC50	5.80
Oc1ccc(-c2nc(-c3ccc(Oc4ccccc4)cc3)no2)cc1	Enterococcus faecium	microbial growth, broth dilution		24 h	MIC	2 µg/mL (≈ 6.05 µM)
COC(=O)Nc1cccc(-n2c(/C=C/c3ccc(C#N)cc3)nc3ccccc3c2=O)c1	Enterococcus faecium	microbial growth, broth dilution	NCTC7171		MIC	> 128 µg/mL
CC1=C(C(=O)Nc2ccc3[nH]ncc3c2)C(c2ccc(Cl)c(Cl)c2)CC(=O)N1 (stereo not shown)	Trypanosoma brucei	parasite growth			pEC50	4.60
Cl.NCCc1ccccc1Oc1ccc(-c2noc(-c3ccc(O)cc3)n2)cc1	Enterococcus faecium	microbial growth, broth dilution		24 h	MIC	8 µg/mL
O=C(O)c1cn(C2CC2)c2cc(N3CCNCC3)c(F)cc2c1=O	Mycobacterium intracellulare	microbial growth, resazurin	ATCC23068		IC50	0.48 µg/mL
Cl.NCc1ccccc1Oc1ccc(-c2noc(-c3ccc(O)cc3)n2)cc1	Enterococcus faecium	microbial growth, broth dilution		24 h	MIC	8 µg/mL
COc1cc(/C=N/Nc2ncnc3c2cnn3C(C)C)ccc1O	Trypanosoma brucei	parasite growth			pEC50	6.00
NC(=O)c1cccc(-n2c(/C=C/c3ccc(Cl)cc3)nc3ccncc3c2=O)c1	Enterococcus faecium	microbial growth, broth dilution	NCTC7171		MIC	> 128 µg/mL
N#CCNC(=O)c1ccc(-c2ccnc(Nc3ccc(N4CCOCC4)cc3)n2)cc1	Plasmodium berghei	parasite growth, luciferase	human	liver stage	pIC50	6.26
C[N+](C)(C)CCc1ccc(Oc2ccc(-c3noc(-c4ccc(O)cc4)n3)cc2)cc1.[I-]	Enterococcus faecium	microbial growth, broth dilution		24 h	MIC	8 µg/mL
COc1cc(C=NNc2ncnc3c2cnn3-c2ccccc2)ccc1O	Trypanosoma brucei	parasite growth			pEC50	5.80
O=C(Nc1ccccc1-c1ccc(F)c(F)c1)c1nccnc1C(F)(F)F	Monilinia fructicola	microbial growth			EC50	0.11 µg/mL
C#CCCCCCCCCCCCC(O)CC(O)CO (stereo not shown)	Mycobacterium intracellulare	microbial growth, resazurin	ATCC23068		IC50	> 200 µg/mL
CN1CCC(n2cnc(-c3ccc(F)cc3)c2-c2ccnc(Nc3ccccc3)n2)CC1	Trypanosoma brucei	parasite growth			pEC50	6.30
